Calls of active or inactive are those of the source.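 How the source made its calls: active means inhibition of at least 50%; inactive means inhibition below 50%.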
molecular target: Diacylglycerol lipase-beta (Mus musculus) (UniProt Q91WC9); test: blocking of probe labeling on DAGLb – biochemical, gel-based fluorescence, overexpressed mouse, set 3, late-stage follow-up (AID 602300); conditions: HEK293T membrane mDAGLb, gel ABPP fluorescence; at 1 µM; hits give high values
In short: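 Material: Mouse DAGLb overexpressed in transiently transfected HEK293T cell membrane proteome | Quantity: 0.3 mg/mL membrane protein | Medium: Dulbecco's PBS (DPBS) | Schedule: 30 min compound plus 30 min probe, 37 °C | Technique: SDS-PAGE with in-gel fluorescence scan, band integrated optical density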

Sequence of Diacylglycerol lipase-beta (Mus musculus) (Q91WC9 whole entry, looked up): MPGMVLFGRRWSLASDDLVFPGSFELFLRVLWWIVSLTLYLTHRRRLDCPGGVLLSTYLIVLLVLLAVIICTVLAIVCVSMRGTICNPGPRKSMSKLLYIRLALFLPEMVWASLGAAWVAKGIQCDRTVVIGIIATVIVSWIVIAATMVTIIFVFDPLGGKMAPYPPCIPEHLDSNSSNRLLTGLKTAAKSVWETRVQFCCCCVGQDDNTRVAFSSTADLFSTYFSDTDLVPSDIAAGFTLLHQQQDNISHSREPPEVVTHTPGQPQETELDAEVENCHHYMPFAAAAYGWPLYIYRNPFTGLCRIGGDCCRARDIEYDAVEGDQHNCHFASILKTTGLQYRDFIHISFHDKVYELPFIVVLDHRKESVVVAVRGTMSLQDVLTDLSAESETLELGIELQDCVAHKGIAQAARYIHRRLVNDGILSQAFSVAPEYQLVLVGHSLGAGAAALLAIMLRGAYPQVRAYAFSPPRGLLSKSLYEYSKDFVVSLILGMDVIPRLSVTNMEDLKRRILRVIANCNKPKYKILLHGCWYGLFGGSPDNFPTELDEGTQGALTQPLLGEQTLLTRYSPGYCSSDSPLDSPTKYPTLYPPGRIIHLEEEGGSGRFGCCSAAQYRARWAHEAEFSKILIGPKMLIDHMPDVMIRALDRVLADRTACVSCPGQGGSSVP

Structure (SMILES) | inhibition
O=C(O)c1cccc(-c2ccc(-c3cn(C(=O)N4CCCCC4c4ccccc4)nn3)cc2)c1 (configuration not stated) | 6% (inactive)
O=C(N1CCCCC1Cc1ccccc1)n1cc(-c2ccc(-c3cccc(CO)c3)cc2)nn1 (configuration not stated) | 84%
O=C(N1CCCCC1c1ccccc1)n1cc(-c2ccc(-c3ccc(CO)cc3)cc2)nn1 (configuration not stated) | 0% (inactive)
O=C(c1ccc(-c2ccc(-c3cn(C(=O)N4CCCCC4Cc4ccccc4)nn3)cc2)cc1)N1CCCCC1 (configuration not stated) | 39% (inactive)
O=C(c1cccc(-c2ccc(-c3cn(C(=O)N4CCCCC4c4ccccc4)nn3)cc2)c1)N1CCCCC1 (configuration not stated) | 0% (inactive)
O=C(c1ccc(-c2ccc(-c3cn(C(=O)N4CCCCC4c4ccccc4)nn3)cc2)cc1)N1CCCCC1 (configuration not stated) | 0% (inactive)
O=C(N1CCCCC1c1ccccc1)n1cc(-c2ccc(-c3cccc(CO)c3)cc2)nn1 (configuration not stated) | 0% (inactive)
O=C(N1CCCCC1c1ccccc1)n1cc(-c2ccc(-c3ccccc3CO)cc2)nn1 (configuration not stated) | 0% (inactive)

The next lines start with the values.

inhibition | Structure (SMILES)
4% (inactive) | O=C(O)c1cccc(-c2ccc(-c3cn(C(=O)N4CCCCC4CCc4ccccc4)nn3)cc2)c1 (configuration not stated)
1% (inactive) | O=C(O)c1ccc(-c2ccc(-c3cn(C(=O)N4CCCCC4CCc4ccccc4)nn3)cc2)cc1 (configuration not stated)
50% | O=C(O)c1cccc(-c2ccc(-c3cn(C(=O)N4CCCCC4Cc4ccccc4)nn3)cc2)c1 (configuration not stated)
0% (inactive) | NC(=O)c1ccc(-c2ccc(-c3cn(C(=O)N4CCCCC4c4ccccc4)nn3)cc2)cc1 (configuration not stated)

Source: PubChem BioAssay AID602300 (The Scripps Research Institute Molecular Screening Center, 2012)
